An excerpt weighted towards active compounds, which were near 1.3% of everything screened.
procasp3 activ – activates human procaspase-3 | P42574 | hit rate 0.11% among 330,000 | recombinant procaspase-3 D3A, Ac-DEVD-pNA absorbance 405 nm | activation, % at 8.5 µM;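 active = activation above the mean of all tested compounds plus 3 SD, cut at about 21% in these data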
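Assay system: Autoprocessing-dead procaspase-3 D3A mutant enzyme; also added: Ac-DEVD-pNA; doses: one concentration, 8.5 µM nominal, 0.8% DMSO; times: 1 h compound preincubation, 2 h substrate hydrolysis at 25 °C; technique: 405 nm absorbance of p-nitroaniline, reads at 0 and 120 min; measure: % activation between DMSO and enzyme-spiked controls; repeats: single replicate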
Hep lipid drop – hepatic lipid droplet formation modulation | AML12 mouse hepatocytes, oleate lipid droplets, BODIPY imaging | inhibition, % at 6.5 µM | hit rate 0.4% among 240,000 | AID 1656;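 active = lipid droplet intensity inhibited by at least 50%, with more than 500 cells counted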
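Assay system: AML12 mouse liver cells | Compound dosing: One dose, 6.5 µM compound | Read-out basis: Droplet intensity reduction, % inhibition | Measured by: Fluorescence imaging, 20x objective, two fields per well | Schedule: Overnight treatment with compound plus oleate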
proCasp7 act – counter-screen: procaspase-7 (human) activation; P55210; recombinant procaspase-7, Ac-DEVD-pNA absorbance 405 nm; D23A/D198A/D206A triple mutant, cannot self-cleave; scale: DMSO 0, 5 µM enzyme 100; activation, % at 8.5 µM; hit rate 0.093% among 330,000; AID 463210;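 active = percent activation above the screen-wide mean plus 3 SD, cut at about 25% in these data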
Target sequence (P55210 whole entry D23A/D198A/D206A): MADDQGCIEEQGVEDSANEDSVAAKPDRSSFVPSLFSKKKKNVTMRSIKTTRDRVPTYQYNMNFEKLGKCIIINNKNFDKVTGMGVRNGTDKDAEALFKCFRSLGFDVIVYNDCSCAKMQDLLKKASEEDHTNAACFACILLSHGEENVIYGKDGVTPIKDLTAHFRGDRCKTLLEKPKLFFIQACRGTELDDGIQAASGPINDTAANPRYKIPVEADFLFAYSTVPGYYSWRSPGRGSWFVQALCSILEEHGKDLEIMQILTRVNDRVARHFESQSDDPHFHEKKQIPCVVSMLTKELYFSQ
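signal = Epi-absorbance of released pNA at 405 nm, two timepoints | assay system = Uncleavable procaspase-7 mutant enzyme | reagent = Ac-DEVD-pNA substrate, 400 µM as added | times = 1 h enzyme–compound preincubation and 2 h substrate reaction, both 25 °C | benchmarks = low DMSO alone, high DMSO plus 5 µM PC-7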
VLA-4 inh – inhibition in a human VLA-4 binding assay; P13612; VLA-4 expressing cells, ligand binding flow cytometry; inhibition, % (about 7 µM as worked out from the volumes in the protocol); hit rate 0.2% among 330,000; AID 2557; in the data active = inhibition above about 50%
GRK2 inh – human GRK2 inhibition via aptamer displacement | P25098 | bead flow cytometry, FAM-aptamer displacement from GRK2 | inhibition of aptamer binding, % at 10 µM | hit rate 0.59% among 330,000;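 active = inhibition of aptamer binding above 40%, roughly 3 SD of noise, on plates passing a quality check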;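 note: median bead fluorescence of bound FAM aptamer so fluorescent compounds give negative values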
JMJD2C inh – blocks human GASC-1 demethylase activity. Q9H3R0. GST-JMJD2C(1-420) H3K9me3 demethylation, DELFIA europium. inhibition, % at 2.35 µM. hit rate 0.069% among 330,000. AID 2099;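 active = more than half of a compound's replicate wells show inhibition beyond 50%, single wells judged on their own value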;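 note: signal counts dimethyl H3K9 product captured on neutravidin plate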
GRK2 inh confirm – confirmation of human GRK2 inhibitors displacing RNA aptamer; shares compounds with GRK2 inh; bead-bound GRK2, FAM-aptamer displacement, flow cytometry; aptamer displacement, % at 10 µM; hit rate 4% among 2,000; AID 504451;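 active = aptamer displacement above 40%, near three times the noise of non-fluorescent compounds, on plates passing quality checks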;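 note: negative values mostly reflect intrinsic compound fluorescence rather than true enhancement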
Aptamer quench SP – aptamer fluorescence quenching in GRK2 counter-screen; shares compounds with GRK2 inh; fluorescence response (% of DMSO), % at 10 µM; 2,000 tested, under 10 active; Carboxyfluorescein RNA aptamer on beads, flow cytometry quenching; stronger effect = lower value;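 active = compounds that quench the bead-bound fluorescent RNA probe, cutting fluorescence to under half of the solvent control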;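 note: counterscreen run without GRK2 so only probe quenching by compound is measured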
GRK2 confirm 2 – human GRK2 inhibition confirmation, cherry pick 2; inhibition of aptamer binding, % at 10 µM; 360 tested, under 10 active; shares compounds with GRK2 inh; bead-bound GRK2, FAM-aptamer displacement, flow cytometry;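 active = inhibition of aptamer binding above 40%, about triple the noise seen with nonglowing compounds, on plates passing quality control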;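 note: negative values mostly come from compounds that fluoresce themselves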
FAM quench CP2 – counter-screen for GRK2 binding hits: quenchers of fluorescent RNA aptamer; fluorescence response vs DMSO, % at 10 µM; shares compounds with GRK2 inh; carboxyfluorescein RNA aptamer beads, flow cytometry quenching; stronger effect = lower value; AID 588494; 360 tested, under 10 active;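 active = response vs DMSO under 50%, meaning signal dropped by over half, treated as fluorescence quencher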;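 note: labelled aptamer on streptavidin beads without GRK2 as a quench counter-screen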
Hits are given with their value; - = inactive; . = no result given.

SMILES	procasp3 activ	Hep lipid drop	proCasp7 act	VLA-4 inh	GRK2 inh	JMJD2C inh	GRK2 inh confirm	Aptamer quench SP	others
Cn1c(Oc2ccccc2)c(C=O)c2ccccc21	-	.	-	-	53.0	-	-	-
Cc1cc2nc3ccc(N(C)C)cc3nc2cc1N	-	.	-	-	-	-	.	.
CC1CCCCN1C(=O)c1ccc(CS(=O)(=O)Cc2ccccc2)cc1 (stereo unspecified)	-	-	-	-	-	-	.	.
O=C1CN(C(=O)c2ccc(Cl)c([N+](=O)[O-])c2)c2ccccc2N1	.	-	.	-	-	-	.	.
O=C(CNC(=O)c1cccs1)N/N=C/c1ccccc1[N+](=O)[O-]	-	-	-	-	-	-	.	.
NS(=O)(=O)c1cc(C(=O)NC2CCSc3ccccc32)ccc1Cl (stereo unspecified)	-	-	-	-	51	-	-	-
CCOc1ccc(N(C(=O)c2cnsn2)C(C(=O)NC2CCCCC2)c2ccncc2)cc1 (stereo unspecified)	-	-	-	-	-	-	.	.
Nc1[nH]ncc1-c1ccc(Cl)cc1	-	-	-	-	99	-	-	-
ClC(Cl)(Cl)c1nc2ccccc2n2nncc12	-	-	-	-	-	-	.	.
Cc1ccc(NC(=O)CCCOc2ccccc2)cc1S(=O)(=O)N1CCOCC1	-	.	-	-	75	-	-	-
CCCN1CCC(=O)N([C@H](CSc2ccc(OC)cc2)c2ccccc2)CC1	-	-	-	-	-	-	.	.
O=C(Cn1cnc2sc3c(c2c1=O)CCCC3)NCC(=O)Nc1c(F)cc(F)cc1Br	-	-	-	-	-	-	.	.
COc1cccc(-c2nc(N3CCC(C)CC3)c3ccccc3n2)c1O	-	.	-	-	91	-	-	-
COc1cc(C(=O)Nc2c(C(=O)O)[nH]c3ccc(C)cc23)cc(OC)c1OC	.	-	.	-	88	-	-	-
Cc1ccc(S(=O)(=O)N2[C@@H](c3ccc(Cl)cc3)C(C(=O)O)=C[C@H]2C(C)(C)C)cc1	-	.	-	-	-	-	.	.
CCOC(=O)c1cc(CN2CCOCC2)oc1-c1ccccc1	-	.	-	-	69	-	-	-
O=C(CSc1nccc(=O)[nH]1)N1N=C2/C(=C/c3ccco3)CCCC2C1c1ccco1 (stereo unspecified)	-	-	-	-	42	-	-	-
Cc1csc(=O)n1CCC(=O)OCC(=O)Nc1ccc(Cl)cn1	-	.	-	-	-	-	.	.
COC(=O)C(NC(=O)c1ccco1)(Nc1nc(C2CC2)cs1)C(F)(F)F (stereo unspecified)	-	-	-	-	90	-	-	-
Cc1ccc2c(c1)N(CC(=O)NCCCc1ccccc1)C(=O)c1cccnc1O2	-	-	-	-	-	-	.	.
COc1ccccc1-c1sc2ccccc2c1-c1ccccc1OC	-	.	-	-	-	-	.	.
O=C(Nc1c2c(nn1-c1ccccc1)CS(=O)(=O)C2)c1ccc2c(c1)OCO2	-	-	-	-	-	-	.	.
C=CCNC(=O)c1onc(CSc2ccc(F)c(F)c2)c1C(=O)NCC=C	-	.	-	-	53	-	-	-
COCCN1CC(CNC(=O)c2cc(COc3ccccc3SC)on2)CC1=O (stereo unspecified)	-	-	-	-	-	-	.	.
O=C(NC1CC1)c1cccc(Oc2ccccc2)c1	-	-	-	-	-	-	.	.
O=C1CC(c2ccc3c(c2)OCCO3)Oc2ccc([N+](=O)[O-])cc21 (stereo unspecified)	-	-	-	-	42	-	-	-

Source: PubChem BioAssay (several laboratories)
